Measurements reported in ChEMBL document CHEMBL4393661, “PRODRUGS FOR NITROREDUCTASE BASED CANCER THERAPY- 2: Novel amide/Ntr combinations targeting PC3 cancer cells” (Eur J Med Chem, 2019).

Experiments:
[1] = substrate: NC(=O)c1cc(N2CC2)c([N+](=O)[O-])cc1[N+](=O)[O-]; experiment: (§1) Substrate activity at Escherichia coli nitroreductase nfsB assessed as Kcat using NADH as cofactor at […] in Tris-Cl buffer at pH 7.5 by spectrophotometric method
[2] = substrate: NC(=O)c1cc(N(CCCl)CCCl)c([N+](=O)[O-])cc1[N+](=O)[O-]; experiment: as §1
[3] = substrate: CS(=O)(=O)OCCN(CCBr)c1c(C(=O)NCCO)cc([N+](=O)[O-])cc1[N+](=O)[O-]; experiment: as §1
[4] = substrate: NC(=O)c1cc(N2CC2)c([N+](=O)[O-])cc1[N+](=O)[O-]; experiment: (§2) Substrate activity at Escherichia coli nitroreductase nfsB assessed as Km using NADH as cofactor in Tris-Cl buffer at pH 7.5 by spectrophotometric method; type: ADME
[5] = substrate: CS(=O)(=O)OCCN(CCBr)c1c(C(=O)NCCO)cc([N+](=O)[O-])cc1[N+](=O)[O-]; experiment: as §2; type: ADME
[6] = substrate: CCN(C(C)=O)c1cc([N+](=O)[O-])cc([N+](=O)[O-])c1; experiment: (§3) Substrate activity at Staphylococcus saprophyticus nitroreductase assessed as Km using NADPH as cofactor in presence of Tris-Cl buffer at pH 7.5 by spectrophotometric method; type: ADME
How it was run: (§4)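 Michaelis–Menten parameters for recombinant Ssap-NtrB were measured spectrophotometrically at 25 °C in 25 mM Tris-Cl buffer pH 7.5 containing 5% DMSO as cosolvent.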

[7] = substrate: NC(=O)c1cc(N2CC2)c([N+](=O)[O-])cc1[N+](=O)[O-]; experiment: as §3; type: ADME; how it was run: as §4

B1: Oxygen-insensitive NAD(P)H nitroreductase (Escherichia coli K-12), P38489 (protein)
chain: MDIISVALKRHSTKAFDASKKLTPEQAEQIKTLLQYSPSSTNSQPWHFIVASTEEGKARVAKSAAGNYVFNERKMLDASHVVVFCAKTAMDDVWLKLVVDQEDADGRFATPEAKAANDKGRKFFADMHRKDLHDDAEWMAKQVYLNVGNFLLGVAALGLDAVPIEGFDAAILDAEFGLKEKGYTSLVVVPVGHHSVEDFNATLPKSRLPQNITLTEV
[1]
  kcat: 62 s⁻¹
[2]
  kcat: 26.4 s⁻¹
[3]
  kcat: 60 s⁻¹

B2: Oxygen-insensitive NAD(P)H nitroreductase (Escherichia coli K-12) (protein)
chain: MDIISVALKRHSTKAFDASKKLTPEQAEQIKTLLQYSPSSTNSQPWHFIVASTEEGKARVAKSAAGNYVFNERKMLDASHVVVFCAKTAMDDVWLKLVVDQEDADGRFATPEAKAANDKGRKFFADMHRKDLHDDAEWMAKQVYLNVGNFLLGVAALGLDAVPIEGFDAAILDAEFGLKEKGYTSLVVVPVGHHSVEDFNATLPKSRLPQNITLTEV
[4]
  Km: 11000 µM
  kcat/Km: 5600 M⁻¹ s⁻¹
[5]
  Km: 4500 µM
  kcat/Km: 13000 M⁻¹ s⁻¹

B3: Putative nitroreductase (Staphylococcus saprophyticus subsp. saprophyticus ATCC 15305 = NCTC 7292) (protein)
chain: MINNNFEEILMNRKSVKVFDEQVKIPKAEMDEMIKKATTAPSSVNMQPWRFLVVESDEGKDTLRPLIRFNTRQNDSSAAMVVIFGDMKSQTNAEEIYGNAVKHDLMPEEVKQEMLKKVIPLYDNAPKEQMNDIVKIDSSLAAMQFMLVAKAHGYDTNPIGGFESDQIADAFGIDSERYVPVLIVAIGKAKNPAHGSYRLPTETVTKYV
[6]
  Km: 96.9 µM
[7]
  Km: 1070 µM
  kcat: 2.26 s⁻¹
  kcat/Km: 2120 M⁻¹ s⁻¹
